MIC and Time data for 75 compounds are collected here from ChEMBL document CHEMBL1147117, “Novel synthetic antimicrobial peptides against Streptococcus mutans” (2007).

Common to all, as to type: functional
Assay [1] deals with Streptococcus mutans. The assay is described as follows: Antibacterial activity against Streptococcus mutans after 16 to 20 hrs. The procedure, abridged:
(§1)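 Broth microdilution in TH broth or Veillonella medium. Overnight cultures grown to OD600 0.75 to 0.8 were diluted to 1 x 10^5 CFU/ml. Peptide was serially diluted 1:2 from 500 or 512 µg/ml down to 1.95 or 2 µg/ml, with a methanol solvent control. Incubation was 16 to 20 h at 37°C, anaerobic, without shaking. MIC was read visually as the last clear well. Run in triplicate.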

Assay [2] relates to Veillonella atypica. The assay is described as follows: Antibacterial activity against Veillonella atypica PK1910 after 16 to 20 hrs. The procedure, abridged: as §1
Assay [3] relates to Streptococcus sanguinis. Description: Antibacterial activity against Streptococcus sanguinis NY101 after 16 to 20 hrs. The procedure, abridged: as §1
Assay [4] deals with Lacticaseibacillus casei. Description: Antibacterial activity against Lactobacillus casei ATCC 4646 after 16 to 20 hrs. The procedure, abridged: as §1
In assay [5] the test system is Streptococcus mitis. Description: Antibacterial activity against Streptococcus mitis ATCC 903 after 16 to 20 hrs. The procedure, abridged: as §1
Assay [6] has as its system Streptococcus gordonii. Description: Antibacterial activity against Streptococcus gordonii Challis DL1 after 16 to 20 hrs. The procedure, abridged: as §1
Assay [7] has as its system Streptococcus mutans. Description: Bactericidal activity against Streptococcus mutans UA159 assessed as time required to kill 3 log10 of recoverable CFU/ml at 25 ug/ml relative to untreated control. The procedure, abridged: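 Time-kill assay. Overnight UA159 cultures were diluted in medium to 0.5 x 10^6 to 1 x 10^6 CFU/ml and exposed to 25 µg/ml peptide. At each time point a 10-µl aliquot was diluted 1:50 into growth medium and plated on TH agar; whole 1-ml samples were plated when survivors were below 3,000 CFU/ml. TC is the time for survivors to fall 3 log10 below untreated CFU/ml. Repeated 3 to 5 times.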

What is called MIC is the lowest concentration that inhibits growth of the organism.

Where a SMILES comes first, the peptide text is derived from it.

In the case of H-VKTLLHIFQRF-NH2, 31.2 µg/mL was the least that counted as inhibitory in assay [1] (MIC). Compound H-RVLQEIKQILK-OH had an MIC in assay [1] of over 250 µg/mL. In assay [1], H-VKQLLKIFNRF-NH2 had a minimal inhibitory concentration (MIC) of 32 µg/mL.

Compound `Cl.N=C(N)NCCC[C@H](NC(=O)[C@H](CCCNC(=N)N)NC(=O)[C@@H](N)CCCNC(=N)N)C(=O)N[C@@H](CCCCN)C(=O)N[C@@H](Cc1c[nH]c2ccccc12)C(=O)N[C@@H](Cc1c[nH]c2ccccc12)C(=O)N[C@@H](CCCCN)C(=O)O` (H-RRRKWWK-OH) displayed a minimum inhibitory concentration (MIC) in assay [1] of 125 µg/mL.

Take H-RWRWRWF-NH2: the minimal inhibitory concentration (MIC) turned out to be 64 µg/mL in assay [2]; 125 µg/mL in assay [1]; 32 µg/mL in assay [3]; 32 µg/mL in assay [4]; 32 µg/mL in assay [5]; 32 µg/mL in assay [6]. For the same compound, the Time in assay [7] worked out at 220 min. In assay [1], H-RWRWRWFGGGRWRWRWF-NH2 registered an MIC of 16 µg/mL. The Time in assay [7] came to 90 min. On to H-RWRWRWFGGGFKKFWKWFRRF-NH2, for which the MIC in assay [2] worked out at 8 µg/mL; in assay [1], 4 µg/mL; in assay [3], 8 µg/mL; in assay [4] it was 8 µg/mL; in assay [5], 64 µg/mL; in assay [6], 16 µg/mL. H-KLFKRWKHLFR-OH registered a minimal inhibitory concentration (MIC) in assay [1] of 31.2 µg/mL. Regarding H-LYHFLHWFQRF-NH2, in assay [1], it took 125 µg/mL to inhibit growth (MIC). Regarding H-RRRRWWK-OH, the MIC in assay [1] was 125 µg/mL. Compound H-KLKKLLKHLHHLLH-NH2 came in with an MIC in assay [1] of 8 µg/mL. In the case of H-IKQLLHFFQRF-NH2, the MIC in assay [2] amounted to 64 µg/mL; in assay [1], 24 µg/mL; in assay [3], 64 µg/mL; in assay [4], 32 µg/mL; in assay [5] it was 64 µg/mL; in assay [6], 32 µg/mL.

Turning to H-KLKKLLKKLKKLLK-OH, inhibition of growth in assay [1] (MIC) required 8 µg/mL. As to H-RWRRLLKKLHHLLH-NH2, the MIC was 4 µg/mL in assay [2]; 8 µg/mL in assay [1]; 16 µg/mL in assay [3]; 16 µg/mL in assay [4]; 32 µg/mL in assay [5]; 16 µg/mL in assay [6]. In the case of H-KLAENVKEILR-NH2, in assay [1], the minimum inhibitory concentration (MIC) was over 250 µg/mL. H-RWRWRWK-OH registered an MIC in assay [1] of 32 µg/mL. As to H-RWRKRWK-OH, it took 125 µg/mL to inhibit growth in assay [1] (MIC).

Compound H-RRRWWWFPSGSPRRRWWWF-NH2 came in with a minimal inhibitory concentration (MIC) in assay [1] of 32 µg/mL. In addition, the Time in assay [7] was determined as 420 min. The compound H-KLVEQLKEIFR-OH registered an MIC in assay [1] of over 250 µg/mL. Regarding H-FKKFWKWFRRFGGGRWRRLLKKLHHLLH-NH2, the minimum inhibitory concentration (MIC) in assay [1] was found to be 16 µg/mL.

H-RILKELKNLFK-OH gave an MIC in assay [1] of over 250 µg/mL. Take H-RALHEAKEALK-OH: the MIC in assay [1] was over 250 µg/mL. As for H-AQAAHQAAHAAHQF-NH2, the minimal inhibitory concentration (MIC) in assay [1] was over 125 µg/mL. H-FKKFWKWFRRF-NH2: the MIC in assay [2] worked out at 16 µg/mL; in assay [1] it was 8 µg/mL; in assay [3], 32 µg/mL; in assay [4], 32 µg/mL; in assay [5], 32 µg/mL; in assay [6] it was 32 µg/mL. Consider H-LKRFLKWFKRFGGGRWRWRWF-NH2, for which the MIC came to 8 µg/mL in assay [2]; 4 µg/mL in assay [1]; 16 µg/mL in assay [3]; 16 µg/mL in assay [4]; 64 µg/mL in assay [5]; 64 µg/mL in assay [6]. In assay [1], H-IKTLLHFFQRF-NH2 displayed a minimum inhibitory concentration (MIC) of 32 µg/mL. Still for that read-out and setting: under H-VKKLAKLVRRF-NH2 stands 16 µg/mL; under H-TILQSLKNIFK-OH, over 125 µg/mL. On to H-FKKFWKWFRRFGGGRWRWRWF-NH2, for which the MIC in assay [2] amounted to 8 µg/mL; in assay [1] it was 4 µg/mL; in assay [3], 16 µg/mL; in assay [4] it was 8 µg/mL; in assay [5] it was 64 µg/mL; in assay [6], 32 µg/mL. The compound H-RRRRWWW-OH yielded an MIC in assay [1] of 16 µg/mL. In assay [1], H-RRRFWWR-OH gave an MIC of 31.2 µg/mL. H-RWRWRWFASASARWRWRWF-NH2 gave a minimum inhibitory concentration (MIC) in assay [1] of 16 µg/mL. For the same compound, in assay [7], the Time turned out to be 45 min. Consider H-RRWWRRK-OH, for which it took 125 µg/mL to inhibit growth in assay [1] (MIC).

H-RRRWWWFRRRWWWF-NH2 had a minimum inhibitory concentration (MIC) in assay [1] of 16 µg/mL. Besides, the Time in assay [7] was 60 min.

With H-RRRWWWK-OH, it took 31.2 µg/mL to inhibit growth in assay [1] (MIC). The same measure, in the same setting: with H-KLVQQLKNIFR-OH the figure was over 125 µg/mL; with H-VKNLAELVHRF-NH2, over 250 µg/mL. In the case of H-KLLQTFKQIFR-OH, in assay [1], the MIC is over 250 µg/mL. On the same count and under the same terms, under H-LKLLKKLLKLLKKF-NH2 stands 8 µg/mL; under H-RALKRIKHVLK-OH, over 125 µg/mL. As for H-IKQLLHFFQRFGGGRWRWRWF-NH2, the MIC in assay [2] turned out to be 8 µg/mL; in assay [1], 4 µg/mL; in assay [3], 16 µg/mL; in assay [4], 16 µg/mL; in assay [5], 64 µg/mL; in assay [6], 32 µg/mL. As to H-LKRFLKWFKRF-NH2, the minimum inhibitory concentration (MIC) was 32 µg/mL in assay [2]; 8 µg/mL in assay [1]; 16 µg/mL in assay [3]; 16 µg/mL in assay [4]; 64 µg/mL in assay [5]; 32 µg/mL in assay [6]. Consider H-RWRRLLKKLHHLLHGGGFKKFWKWFRRF-NH2, for which the minimal inhibitory concentration (MIC) in assay [2] turned out to be 8 µg/mL; in assay [1], 4 µg/mL; in assay [3], 16 µg/mL; in assay [4], 8 µg/mL; in assay [5] it was 32 µg/mL; in assay [6], 16 µg/mL. Take H-RWRWRWFGGGLKRFLKWFKRF-NH2: the MIC worked out at 16 µg/mL in assay [2]; 8 µg/mL in assay [1]; 16 µg/mL in assay [3]; 8 µg/mL in assay [4]; 64 µg/mL in assay [5]; 32 µg/mL in assay [6]. Regarding H-RWRRWWRHFHHFFH-NH2, the MIC in assay [1] came to 8 µg/mL. The same measure, in the same setting: under H-FHYFWHWFHRF-NH2 stands 125 µg/mL; under H-AKRLLKVLKRF-NH2, 16 µg/mL; under H-IKQLLHFFQRFGGGRWRRLLKKLHHLLH-NH2, 16 µg/mL. Compound H-KLAQKVKRVLR-OH registered a minimal inhibitory concentration (MIC) in assay [1] of over 125 µg/mL. H-KLKKLLKRWRRWWR-OH came in with an MIC in assay [1] of 8 µg/mL.

With H-RRWWRRF-NH2, in assay [1], the minimal inhibitory concentration (MIC) was determined as 4 µg/mL. In assay [1], H-AQAAKQAAKAAKQF-NH2 registered a minimal inhibitory concentration (MIC) of over 125 µg/mL. On the same count and under the same terms, under H-RWRWRWFGGGIKQLLHFFQWRF-NH2 stands 8 µg/mL. Compound H-YLLTEFQHLFK-OH showed an MIC in assay [1] of over 125 µg/mL. For H-RVLNQVKQILK-OH, in assay [1], the minimum inhibitory concentration (MIC) was over 125 µg/mL.

The compound H-RRRKWWK-OH showed an MIC in assay [1] of 250 µg/mL.

In turn, H-KLLQTFNQIFR-OH showed an MIC in assay [1] of over 125 µg/mL. In the case of H-RRRWWWF-NH2, the minimum inhibitory concentration (MIC) is 64 µg/mL in assay [2]; 4 µg/mL in assay [1]; 16 µg/mL in assay [3]; 16 µg/mL in assay [4]; 32 µg/mL in assay [5]; 32 µg/mL in assay [6]. Further, the Time in assay [7] is reported as 220 min. H-RRRWWWR-OH: in assay [1], inhibition of growth (MIC) required 32 µg/mL.

As for H-RRRWWWFASASARRRWWWF-NH2, the MIC in assay [1] worked out at 32 µg/mL. Besides, the Time in assay [7] was 480 min.

With H-RWRWRWFPSGSPRWRWRWF-NH2, in assay [1], the MIC worked out at 32 µg/mL. For the same compound, in assay [7], the Time came to 270 min. In turn, H-RWRRLLKKLHHLLHGGGIKQLLHFFQRF-NH2 came in with a minimum inhibitory concentration (MIC) in assay [1] of 16 µg/mL. The compound H-RLLKRFKHLFK-OH registered an MIC in assay [1] of 31.2 µg/mL. In assay [1], H-LKQFVHFIHRF-NH2 yielded an MIC of 32 µg/mL. With H-RRRWWWFGGGRRRWWWF-NH2, the MIC in assay [1] was found to be 16 µg/mL. The Time in assay [7] is given as 270 min. H-FKTFLKWLHRF-NH2 displayed an MIC in assay [1] of 24 µg/mL. H-RWRWRWFRWRWRWF-NH2: inhibition of growth in assay [1] (MIC) required 16 µg/mL. For the same compound, the Time in assay [7] stood at 50 min. H-ATHLLHALQRF-NH2 displayed a minimum inhibitory concentration (MIC) in assay [1] of over 250 µg/mL. H-YLFQTWQHLFR-OH registered a minimum inhibitory concentration (MIC) in assay [1] of over 125 µg/mL.

For H-RRWKRRK-OH, in assay [1], it took 500 µg/mL to inhibit growth (MIC). For the compound H-LQLLKQLLKLLKQF-NH2, the MIC in assay [1] came to 8 µg/mL. On to H-FKTFLQWLHRF-NH2, for which inhibition of growth in assay [1] (MIC) required 16 µg/mL.

In assay [1], H-LKQFVKFIHRF-NH2 had an MIC of 24 µg/mL. In the case of H-RWRWRWR-OH, 32 µg/mL was the least that counted as inhibitory in assay [1] (MIC).

The compound H-RRWWRRW-OH yielded an MIC in assay [1] of 16 µg/mL.
